Laboratory results published in ChEMBL document CHEMBL3632461 (J Med Chem, 2015).

What was measured:
[1] = Drug excretion in Beagle dog urine at 1 mg/kg, iv; type: ADME, organism-based, Canis lupus familiaris; settings: read-out: Drug excretion
How it was run: (§1)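 Male animals (beagle dogs 12 kg, Wistar-Han rats 250 g, cynomolgus monkeys 7 kg), fasted overnight and fed 1.0 or 2.0 h after dosing, water ad libitum. Dosed iv at 1 mg/kg in saline or 12% sulfobutyl ether β-cyclodextrin. Fraction of the iv dose excreted unchanged in urine.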

[2] = Oral bioavailability in CD-1 mouse at 3 or 5 mg/kg; type: ADME, organism-based; settings: in vivo
How it was run: (§2)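 Male CD-1 mice, Wistar-Han rats, beagle dogs and cynomolgus monkeys, fasted overnight and fed after dosing. Given po at 3 or 5 mg/kg in 0.5% methylcellulose, with an iv reference dose of 1 mg/kg. Bioavailability derived from plasma concentration−time data; mean ± SD (n = 3) or individual values (n = 2).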

[3] = Fraction unbound in monkey plasma at 2 uM by equilibrium dialysis method; type: ADME, cell-free, Macaca mulatta; settings: rhesus monkey
How it was run: (§3)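 Compound at 2 μM in mouse, rat, dog, monkey or human plasma; unbound fraction measured by equilibrium dialysis and reported as a mean.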

[4] = target: T1, Cytochrome P450 2C8 (Homo sapiens, UniProt P10632); experiment: Reversible inhibition of CYP2C8 amodiaquine-N-deethylase activity in human liver microsomes by LC-MS/MS analysis; type: ADME
T1 sequence (P10632 whole entry): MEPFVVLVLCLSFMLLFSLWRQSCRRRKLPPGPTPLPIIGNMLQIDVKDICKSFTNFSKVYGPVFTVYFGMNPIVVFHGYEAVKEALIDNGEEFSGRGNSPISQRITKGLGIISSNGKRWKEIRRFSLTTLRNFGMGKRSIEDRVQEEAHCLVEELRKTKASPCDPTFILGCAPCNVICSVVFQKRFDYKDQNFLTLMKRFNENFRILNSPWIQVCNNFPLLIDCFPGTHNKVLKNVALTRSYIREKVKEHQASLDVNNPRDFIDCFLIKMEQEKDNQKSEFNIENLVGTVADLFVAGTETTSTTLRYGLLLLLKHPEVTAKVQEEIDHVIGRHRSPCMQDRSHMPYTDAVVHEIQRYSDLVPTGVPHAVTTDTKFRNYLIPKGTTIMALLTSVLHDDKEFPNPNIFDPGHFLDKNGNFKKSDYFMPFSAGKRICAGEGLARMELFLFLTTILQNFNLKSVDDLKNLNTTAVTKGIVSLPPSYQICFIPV
How it was run: (§4)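 Reversible inhibition of the major CYP enzymes tested in human liver microsomes using established protocols.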

[5] = Plasma clearance in CD-1 mouse at 1 mg/kg, iv and 3 or 5 mg/kg, po; type: ADME, organism-based
How it was run: (§5)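 Male CD-1 mice (25−35 g), cannulated Wistar-Han rats (250 g), beagle dogs (12 kg) and cynomolgus monkeys (7 kg), fasted overnight and fed 1.0 or 2.0 h after dosing. iv 1 mg/kg in saline or 12% sulfobutyl ether β-cyclodextrin; po 3 or 5 mg/kg in 0.5% methylcellulose. Parameters calculated from plasma concentration−time data; mean ± SD for n = 3, individual values for n = 2.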

[6] = target: Cytochrome P450 2C9 (Homo sapiens, UniProt P11712); experiment: Reversible inhibition of CYP2C9 in human liver microsomes by LC-MS/MS analysis; type: ADME; how it was run: as §4
[7] = Elimination half life in cynomolgus monkey at 1 mg/kg, iv and 3 or 5 mg/kg, po; type: ADME, organism-based, Macaca fascicularis; settings: in vivo; how it was run: as §5
[8] = target: Cytochrome P450 3A4 (Homo sapiens, UniProt P08684); experiment: Reversible inhibition of CYP3A4 in human liver microsomes by LC-MS/MS analysis; type: ADME; how it was run: as §4
[9] = tested on: Cynomolgus monkey; experiment: In vivo inhibition of MPO in LPS-stimulated po dosed cynomolgous monkey administered 1 hr post LPS challenge measured after 2 hrs; type: functional, organism-based; settings: Macaca fascicularis
How it was run: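 Randomized crossover design in cynomolgus monkeys given iv LPS, then oral vehicle or compound (5, 20, 80 mg/kg) 1 h later. Heparinized plasma collected 2 h after dosing. Total MPO captured on anti-MPO antibody plates, plasma exchanged for drug-free medium, and residual activity read by Amplex Red peroxidation. EC₅₀ from a mixed-effect sigmoid model of exposure versus activity.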

[10] = target: Cytochrome P450 2D6 (Homo sapiens, UniProt P10635); experiment: Reversible inhibition of CYP2D6 dextromethorphan O-demethylase activity in human liver microsomes by LC-MS/MS analysis; type: ADME; how it was run: as §4
[11] = Fraction unbound in dog plasma at 2 uM by equilibrium dialysis method; type: ADME, cell-free, Canis lupus familiaris; how it was run: as §3
[12] = target: T1, Cytochrome P450 2C8; experiment: Time-dependent inhibition of CYP2C8 in human liver microsomes; type: ADME
How it was run: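 Time- and concentration-dependent CYP inhibition assessed by an IC₅₀ shift assay in human liver microsomes.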

[13] = Tmax in CD-1 mouse at 3 or 5 mg/kg, po; type: ADME, organism-based; settings: in vivo
How it was run: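 Male animals (CD-1 mice 25−35 g, cannulated Wistar-Han rats 250 g, beagle dogs 12 kg, cynomolgus monkeys 7 kg), fasted overnight and fed 1.0 or 2.0 h after dosing, water ad libitum. Oral dose 3 or 5 mg/kg in 0.5% methylcellulose. Parameters calculated from plasma concentration−time data; mean ± SD for n = 3, individual values for n = 2.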

[14] = target: T2, Cytochrome P450 2B6 (Homo sapiens, UniProt P20813); experiment: Reversible inhibition of CYP2B6 bupropion hydroxylase activity in human liver microsomes by LC-MS/MS analysis; type: ADME; how it was run: as §4
T2 sequence (P20813 whole entry): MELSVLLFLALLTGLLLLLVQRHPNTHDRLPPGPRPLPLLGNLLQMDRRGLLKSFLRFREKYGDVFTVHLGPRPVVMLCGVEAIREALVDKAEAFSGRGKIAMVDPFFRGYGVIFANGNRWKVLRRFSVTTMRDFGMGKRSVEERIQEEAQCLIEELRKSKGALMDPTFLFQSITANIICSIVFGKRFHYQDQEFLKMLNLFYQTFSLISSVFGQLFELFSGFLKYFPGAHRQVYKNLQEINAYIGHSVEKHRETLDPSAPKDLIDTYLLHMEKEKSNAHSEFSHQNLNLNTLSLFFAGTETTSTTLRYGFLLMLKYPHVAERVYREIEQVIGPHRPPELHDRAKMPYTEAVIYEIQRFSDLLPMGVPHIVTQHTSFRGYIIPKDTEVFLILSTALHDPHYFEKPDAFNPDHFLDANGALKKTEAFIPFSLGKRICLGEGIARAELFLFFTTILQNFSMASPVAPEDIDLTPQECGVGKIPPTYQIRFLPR

[15] = Elimination half life in CD-1 mouse at 1 mg/kg, iv and 3 or 5 mg/kg, po; type: ADME, organism-based; settings: in vivo; how it was run: as §5
[16] = Oral bioavailability in cynomolgus monkey at 3 or 5 mg/kg; type: ADME, organism-based, Macaca fascicularis; settings: in vivo; how it was run: as §2
[17] = Plasma clearance in cynomolgus monkey at 1 mg/kg, iv and 3 or 5 mg/kg, po; type: ADME, organism-based, Macaca fascicularis; how it was run: as §5
[18] = Drug excretion in Wistar rat urine at 1 mg/kg, iv; type: ADME, organism-based; settings: read-out: Drug excretion; how it was run: as §1
[19] = Retention time of the compound in sodium phosphate buffer at 10 uM after 60 mins by LC-MS/MS analysis in presence of H2O2; type: physicochemical; settings: 1 h

Sequence of Cytochrome P450 2D6 (P10635 whole entry): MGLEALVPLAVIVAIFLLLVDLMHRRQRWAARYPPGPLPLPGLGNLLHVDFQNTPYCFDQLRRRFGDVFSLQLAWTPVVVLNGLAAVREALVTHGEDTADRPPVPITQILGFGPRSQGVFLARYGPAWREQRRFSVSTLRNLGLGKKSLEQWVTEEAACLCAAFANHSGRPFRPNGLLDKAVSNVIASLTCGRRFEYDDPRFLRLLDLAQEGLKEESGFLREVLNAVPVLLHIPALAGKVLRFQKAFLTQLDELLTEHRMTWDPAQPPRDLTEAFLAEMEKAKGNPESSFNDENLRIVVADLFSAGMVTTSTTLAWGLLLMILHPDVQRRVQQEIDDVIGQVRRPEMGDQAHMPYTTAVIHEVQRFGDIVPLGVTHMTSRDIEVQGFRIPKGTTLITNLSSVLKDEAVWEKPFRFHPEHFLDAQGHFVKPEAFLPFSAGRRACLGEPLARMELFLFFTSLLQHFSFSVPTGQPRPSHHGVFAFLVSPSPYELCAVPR
Sequence of Cytochrome P450 2C9 (P11712 whole entry): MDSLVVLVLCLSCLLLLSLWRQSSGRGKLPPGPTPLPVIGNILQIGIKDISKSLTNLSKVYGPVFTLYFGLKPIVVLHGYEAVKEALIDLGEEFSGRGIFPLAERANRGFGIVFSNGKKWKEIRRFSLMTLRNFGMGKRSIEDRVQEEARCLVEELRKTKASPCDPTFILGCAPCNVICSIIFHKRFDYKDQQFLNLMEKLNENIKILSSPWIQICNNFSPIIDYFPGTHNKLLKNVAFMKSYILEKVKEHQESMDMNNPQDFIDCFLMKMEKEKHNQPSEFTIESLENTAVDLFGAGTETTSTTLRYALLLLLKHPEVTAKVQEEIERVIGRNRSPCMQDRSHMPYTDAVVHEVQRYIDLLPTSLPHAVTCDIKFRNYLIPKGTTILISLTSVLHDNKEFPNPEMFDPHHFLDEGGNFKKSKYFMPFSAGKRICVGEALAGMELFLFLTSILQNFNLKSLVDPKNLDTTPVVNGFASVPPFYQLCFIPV
Sequence of Cytochrome P450 3A4 (P08684 whole entry): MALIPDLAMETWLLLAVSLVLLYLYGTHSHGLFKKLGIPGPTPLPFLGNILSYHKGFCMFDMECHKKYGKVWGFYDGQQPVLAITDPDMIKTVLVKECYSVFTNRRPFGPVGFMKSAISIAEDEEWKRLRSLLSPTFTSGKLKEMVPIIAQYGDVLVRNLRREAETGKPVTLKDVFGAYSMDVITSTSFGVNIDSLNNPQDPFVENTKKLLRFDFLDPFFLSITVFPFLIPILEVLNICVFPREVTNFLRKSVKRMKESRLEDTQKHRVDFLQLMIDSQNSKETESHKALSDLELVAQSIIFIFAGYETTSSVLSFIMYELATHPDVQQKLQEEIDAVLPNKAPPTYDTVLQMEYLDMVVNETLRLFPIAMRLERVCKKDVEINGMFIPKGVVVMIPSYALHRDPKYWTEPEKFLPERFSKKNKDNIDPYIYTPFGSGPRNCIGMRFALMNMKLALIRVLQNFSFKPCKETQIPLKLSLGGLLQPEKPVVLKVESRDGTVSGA

Retention_time [19] [min] | Compound | dose excreted [1] [%] | bioavailability [2] [%] | fraction unbound at 2 µM [3] | IC50 [4] [µM] | clearance [5] [mL/min/kg] | IC50 [6] [µM] | half-life [7] [h] | IC50 [8] [µM] | EC50 [9] [µM] | IC50 [10] [µM] | fraction unbound at 2 µM [11] | IC50 [12] [µM] | Tmax [13] [h] | IC50 [14] [µM] | half-life [15] [h] | bioavailability [16] [%] | clearance [17] [mL/min/kg] | dose excreted [18] [%]
– | COc1ccc(Cl)cc1-c1cc(=O)[nH]c(=S)n1CC(N)=O [PF-06282999] | 26 | 100 | 0.536 | > 100 | 10.1 | > 100 | 3.28 | > 100 | 3.8 | > 100 | 0.46 | > 100 | 1 | > 100 | 1.36 | 76 | 10.3 | 26
17.49 | COc1ccc(-c2cc(=O)[nH]c(=S)n2CCO)c(OC)c1 | – | – | – | – | – | – | – | – | – | – | – | – | – | – | – | – | – | –
